Read-outs that look alike come from different tables or passages of the source.
How the values were obtained:
HIV-1 [1] = assay: Antiviral response: plasma HIV-1 RNA <400 copies/mL, ITT; format: in vivo, HIV-1–infected children
Method in brief: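 Children aged 2–18 years received twice-daily FPV ± RTV plus 2 or 3 active NRTIs, with plasma HIV-1 RNA measured every 4–12 weeks. The ITT (exposed) population was all subjects with ≥1 documented dose. In the snapshot analysis, response at each visit was taken from the last HIV-1 RNA within the visit window. Missing data counted as nonresponse, as did switching or adding background ART, unless toxicity-driven before week 2.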

[2] = study APV20003, cited from earlier work
[3] = Safety: adverse events, laboratory abnormalities, growth; format: in vivo, HIV-1–infected children; conditions: for subjects with at least 1 drug-related AE: 2- to <6-year olds (FPV/RTV 2/19; FPV 12/20); for change in median height and weight Z scores: week 48; for subjects with an AE leading to permanent discontinuation of study drug and withdrawal from the study: whole treatment group; for subjects reporting AEs: whole treatment group (FPV 19/20; FPV/RTV 83/89); for subjects with at least 1 drug-related grade 2–4 AE: whole treatment group (FPV/RTV 10/89; FPV 2/20)
Method in brief: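 AEs, growth parameters, hematology and clinical chemistry including a lipid panel were assessed every 4–12 weeks, with follow-up 4 weeks after withdrawal. Severity was graded by the DAIDS Toxicity Table (2004). All study drug was stopped for grade 3/4 AE or toxicity unless clearly unrelated.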

[4] = Steady-state plasma APV/RTV/FPV pharmacokinetics in HIV-1-infected children; format: in vivo
Method in brief: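 Dosing used FPV 50 mg/mL oral suspension or 700 mg tablets (≥39 kg), with RTV 80 mg/mL solution or 100 mg capsules (≥33 kg). At week 2, intensive sampling was taken at 0, 1, 2, 4, 6, 8 and 12 h postdose, plus predose samples every 4–12 weeks. Noncompartmental AUC(0–τ), Cmax, Cτ and CL/F were calculated; actual dose had to be within 10% of nominal. Log-transformed mixed-effect ANOVA gave geometric LS mean ratios (90% CI) versus historical healthy adults on FPV 1400 mg BID (n=190) or FPV/RTV 700/100 mg BID (n=159).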

CD4+ cell = CD4+ cell response; format: in vivo, HIV-1–infected children; conditions: week 48; for median CD4+ cell count change from baseline / median percentage CD4+ cell count change from baseline: whole treatment group
Method in brief: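 Lymphocyte subsets were monitored every 4–12 weeks in children given twice-daily FPV ± RTV with an NRTI background, with visits at weeks 2, 4, 8, 12, 16, 24, 36 and 48. CD4+ cell count and CD4+ percentage at week 48 were expressed as change from baseline and summarized as medians.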

HIV [5] = conditions: once-daily, cited from earlier work
HIV [6] = conditions: mostly PI-experienced, aged 6 to 17 years; time to loss of virologic response; cited from earlier work
HIV-1 [7] = conditions: ITT (missing = failure), cited from earlier work
[8] = 2- to <6-year olds (FPV 10/20, all grade 1; FPV/RTV 1/19, grade 2)

CC(C)CN(C[C@@H](OP(=O)(O)O)[C@H](Cc1ccccc1)NC(=O)O[C@H]1CCOC1)S(=O)(=O)c1ccc(N)cc1 [FPV, Fosamprenavir]
subjects with HIV-1 RNA <400 copies/mL at week 48 (HIV-1 [1]; FPV treatment group (PI-naïve, 2 to <6 yr), snapshot analysis): 60% | APV exposures compared with adults receiving FPV/RTV 1400/200 mg QD ([2]; 6- to 18-year-old children, 30/6 mg/kg QD): comparable | incidence of drug-related vomiting [3, 8]: 50% | subjects with at least 1 drug-related AE [3]: 60% | grade 3/4 hypertriglyceridemia, raised total cholesterol or raised low density lipoprotein cholesterol ([3]; FPV group): no grade 3/4 reports | change in median height and weight Z scores [3]: Small increases | subjects with an AE leading to permanent discontinuation of study drug and withdrawal from the study [3]: none | subjects reporting AEs [3]: 95% | subjects with at least 1 drug-related grade 2–4 AE [3]: 10% | plasma amprenavir exposures compared with 1400 mg twice-daily in adults ([4]; 30 mg/kg twice-daily, 2- to <6-year olds): higher | samples with undetectable plasma FPV prodrug concentrations ([4]; plasma): 98% | median CD4+ cell count change from baseline (CD4+ cell): 340 cells/mm^3 | median percentage CD4+ cell count change from baseline (CD4+ cell): 8%

CC(C)c1nc(CN(C)C(=O)N[C@H](C(=O)N[C@@H](Cc2ccccc2)C[C@H](O)[C@H](Cc2ccccc2)NC(=O)OCc2cncs2)C(C)C)cs1 [RTV, ritonavir]
plasma RTV Cτ ([4]; RTV 3 mg/kg BID in combination with FPV, across the age groups): higher

COC(=O)N[C@H](C(=O)N[C@@H](Cc1ccccc1)[C@@H](O)CN(Cc1ccc(-c2ccccn2)cc1)NC(=O)[C@@H](NC(=O)OC)C(C)(C)C)C(C)(C)C [RTV-boosted atazanavir, atazanavir]
response rate for HIV RNA <400 copies/mL at week 48 (HIV [5]; ART-experienced 6- to <18-year olds (8/25)): 32% | response rate for HIV RNA <400 copies/mL at week 48 (HIV [5]; ART-naïve 6- to <18-year olds (14/16)): 88%

CC(C)CN(C[C@@H](O)[C@H](Cc1ccccc1)NC(=O)O[C@H]1CO[C@H]2OCC[C@H]21)S(=O)(=O)c1ccc(N)cc1 [RTV-boosted darunavir, darunavir]
children achieving a viral load of <400 copies/mL at week 48 (HIV [6]): 59%

fosamprenavir/ritonavir [FPV/RTV]
subjects with HIV-1 RNA <400 copies/mL at week 48 (HIV-1 [1]; 2- to <6-year olds (14/19)): 74% | subjects with HIV-1 RNA <400 copies/mL at week 48 (HIV-1 [1]; 6- to <12-year-old (16/30)): 53% | subjects with HIV-1 RNA <400 copies/mL at week 48 (HIV-1 [1]; 12- to 18-year-old (25/40)): 63% | subjects with HIV-1 RNA <400 copies/mL at week 48 (HIV-1 [1]; ART-naïve subjects, snapshot analysis): 83% | subjects with HIV-1 RNA <400 copies/mL at week 48 (HIV-1 [1]; PI-experienced subjects, snapshot analysis): 48% | subjects with HIV-1 RNA <400 copies/mL at week 48 (HIV-1 [1]; PI-naïve/NRTI-experienced subjects, snapshot analysis): 65% | subjects with HIV-1 RNA <400 copies/mL at week 48 (HIV-1 [1]; range across age groups, intent-to-treat [exposed], snapshot analysis): 53–74% | lower APV exposure than adults receiving FPV/RTV 1400/200 mg QD ([2]; 2- to <6-year-old children, FPV/RTV 30/6 mg/kg QD): ~ 28% | incidence of drug-related vomiting [3, 8]: 5% | subjects with at least 1 drug-related AE [3]: 11% | incidence of drug-related vomiting ([3]; 6- to <12-year olds (9/30; 7 grade 1 and 2 grade 2)): 30% | subjects with drug-related AEs ([3]; 6- to <12-year olds (13/30)): 43% | AEs leading to permanent discontinuation of study drug ([3]; 6- to <12-year olds (hypertriglyceridemia)): 1 | incidence of drug-related vomiting ([3]; 12- to 18-year olds (3/40, all grade 1)): 8% | subjects with drug-related AEs ([3]; 12- to 18-year olds (15/40)): 38% | AEs leading to permanent discontinuation of study drug ([3]; 12- to 18-year olds (adverse drug reaction and pyelonephritis)): 2 | grade 3/4 hypertriglyceridemia ([3]; FPV/RTV group): no reports | grade 2–4 diarrhea ([3]; FPV/RTV group (2/89)): 2% | grade 3 increases in total cholesterol ([3]; FPV/RTV group (2 subjects)): 5% | grade 2–4 vomiting ([3]; FPV/RTV group (3/89)): 3% | grade 3 increases in low density lipoprotein cholesterol ([3]; FPV/RTV group (4 subjects)): 9% | drug-related nausea ([3]; adolescent group (6/40)): 15% | drug-related diarrhea ([3]; adolescent group (7/40)): 18% | change in median height and weight Z scores [3]: Small increases | subjects with an AE leading to permanent discontinuation of study drug and withdrawal from the study [3]: Four | subjects reporting AEs [3]: 93% | subjects with at least 1 drug-related grade 2–4 AE [3]: 11% | APV AUC(0–τ) and Cmax compared with adults receiving FPV/RTV 700/100 mg BID ([4]; FPV/RTV 15/3 mg/kg BID, 6- to <12-year olds and 12- to 18-year olds): lower | higher plasma APV AUC(0–τ), Cmax and Cτ values than historical adults receiving FPV/RTV 700/100 mg BID ([4]; FPV/RTV 23/3 mg/kg BID, 2- to <6-year olds): approximately 50% | plasma APV exposures compared with the historical adult population ([4]; FPV/RTV 700/100 mg BID, 12- to 18-year-old subjects ≥39 kg): similar | median CD4+ cell count change (CD4+ cell; 2- to <6-year olds): 174 cells/mm^3 | percentage CD4+ cell count change (CD4+ cell; 2- to <6-year olds): 10% | median CD4+ cell count change (CD4+ cell; 6- to <12-year olds): 210 cells/mm^3 | percentage CD4+ cell count change (CD4+ cell; 6- to <12-year olds): 7% | median CD4+ cell count change (CD4+ cell; 12- to 18-year olds): 140 cells/mm^3 | percentage CD4+ cell count change (CD4+ cell; 12- to 18-year olds): 7% | median CD4+ cell count change from baseline (CD4+ cell): 190 cells/mm^3 | median percentage CD4+ cell count change from baseline (CD4+ cell): 8%

lopinavir (LPV)/RTV [LPV/RTV]
subjects with HIV-1 RNA <400 copies/mL after 48 weeks (HIV-1 [7]; ART-naïve): 88% | subjects with HIV-1 RNA <400 copies/mL after 48 weeks (HIV-1 [7]; PI-experienced/NRTI-experienced): 58% | subjects with HIV-1 RNA <400 copies/mL after 48 weeks (HIV-1 [7]; PI-naïve/NRTI-experienced): 84%
